Laboratory results published in ChEMBL document CHEMBL1629627, “CTX-M expression and selection of ertapenem resistance in Klebsiella pneumoniae and Escherichia coli” (Antimicrob Agents Chemother, 2009).
The source made the active and inactive calls. The rule behind the calls is not given here.

Assays:
Assay type in all cases: functional, organism-based
Klebsiella pneumoniae [1] = assay: Antibacterial activity against Klebsiella pneumoniae M expressing CTX-M3
Escherichia coli [2] = assay: Reduction of OmpF expression in Escherichia coli Wi expressing CTX-M15 at 4 times MIC concentration by RT-PCR analysis
Procedure, shortened: (§1)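 Ertapenem-decreased-susceptibility mutants of E. coli Wi transformants were selected overnight (18 h, 37°C) on Trypticase soy agar containing ertapenem at fourfold the MIC. omp gene transcripts were quantified by real-time RT-PCR in isolates before and after selection. Calibration curves came from serially diluted cDNA of in vitro-obtained RNA standards for each gene, and copy numbers were compared using the curve slopes.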

Klebsiella pneumoniae [3] = assay: Reduction of OmpK36 expression in wild type Klebsiella pneumoniae M at 4 times MIC concentration by RT-PCR analysis
Procedure, shortened: (§2)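 K. pneumoniae M strains, with or without CTX-M, were selected for 18 h at 37°C on Trypticase soy agar with ertapenem at four times the MIC. ompK35 (222-bp amplicon) and ompK36 (202-bp amplicon) transcripts were measured by real-time RT-PCR before and after selection; a 193-bp 16S rRNA amplicon was also amplified. Copy numbers were derived from the slopes of calibration curves made with serially diluted cDNA from in vitro RNA standards.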

Klebsiella pneumoniae [4] = assay: Reduction of OmpK36 expression in Klebsiella pneumoniae M expressing CTX-M2 at 4 times MIC concentration by RT-PCR analysis; procedure, shortened: as §2
Klebsiella pneumoniae [5] = assay: Reduction of OmpK35 expression in Klebsiella pneumoniae M expressing CTX-M2 at 4 times MIC concentration by RT-PCR analysis; procedure, shortened: as §2
Escherichia coli [6] = assay: Reduction of OmpC expression in Escherichia coli Wi expressing CTX-M15 at 4 times MIC concentration by RT-PCR analysis; procedure, shortened: as §1
Escherichia coli [7] = assay: Reduction of OmpF expression in Escherichia coli Wi expressing CTX-M3 at 4 times MIC concentration by RT-PCR analysis; procedure, shortened: as §1
Klebsiella pneumoniae [8] = assay: Reduction of OmpK35 expression in Klebsiella pneumoniae M expressing CTX-M3 at 4 times MIC concentration by RT-PCR analysis; procedure, shortened: as §2
Escherichia coli [9] = assay: Reduction of OmpC expression in Escherichia coli Wi expressing CTX-M2 at 4 times MIC concentration by RT-PCR analysis; procedure, shortened: as §1
Klebsiella pneumoniae [10] = assay: Reduction of OmpK36 expression in Klebsiella pneumoniae M expressing CTX-M9 at 4 times MIC concentration by SDS-PAGE analysis
Escherichia coli [11] = assay: Reduction of OmpC expression in Escherichia coli Wi expressing CTX-M15 at 4 times MIC concentration by SDS-PAGE analysis
Escherichia coli [12] = assay: Reduction of OmpC expression in Escherichia coli Wi expressing CTX-M2 at 4 times MIC concentration by SDS-PAGE analysis
Escherichia coli [13] = assay: Reduction of OmpF expression in Escherichia coli Wi expressing CTX-M9 at 4 times MIC concentration by RT-PCR analysis; procedure, shortened: as §1
Escherichia coli [14] = assay: Antibacterial activity against Escherichia coli Wi expressing CTX-M3
Klebsiella pneumoniae [15] = assay: Reduction of OmpK36 expression in wild type Klebsiella pneumoniae M at 4 times MIC concentration by SDS-PAGE analysis
Klebsiella pneumoniae [16] = assay: Reduction of OmpK36 expression in Klebsiella pneumoniae M expressing CTX-M15 at 4 times MIC concentration by SDS-PAGE analysis
Klebsiella pneumoniae [17] = assay: Reduction of OmpK36 expression in Klebsiella pneumoniae M expressing CTX-M15 at 4 times MIC concentration by RT-PCR analysis; procedure, shortened: as §2
Escherichia coli [18] = assay: Reduction of OmpC expression in Escherichia coli Wi expressing CTX-M3 at 4 times MIC concentration by SDS-PAGE analysis
Klebsiella pneumoniae [19] = assay: Reduction of OmpK36 expression in Klebsiella pneumoniae M expressing CTX-M3 at 4 times MIC concentration by RT-PCR analysis; procedure, shortened: as §2
Klebsiella pneumoniae [20] = assay: Antibacterial activity against Klebsiella pneumoniae M expressing CTX-M15
Klebsiella pneumoniae [21] = assay: Reduction of OmpK36 expression in Klebsiella pneumoniae M expressing CTX-M2 at 4 times MIC concentration by SDS-PAGE analysis
Klebsiella pneumoniae [22] = assay: Antibacterial activity against Klebsiella pneumoniae M expressing CTX-M9
Klebsiella pneumoniae [23] = assay: Reduction of OmpK35 expression in Klebsiella pneumoniae M expressing CTX-M15 at 4 times MIC concentration by RT-PCR analysis; procedure, shortened: as §2
Escherichia coli [24] = assay: Reduction of OmpF expression in Escherichia coli Wi expressing CTX-M2 at 4 times MIC concentration by RT-PCR analysis; procedure, shortened: as §1
Klebsiella pneumoniae [25] = assay: Reduction of OmpK36 expression in Klebsiella pneumoniae M expressing CTX-M9 at 4 times MIC concentration by RT-PCR analysis; procedure, shortened: as §2
Escherichia coli [26] = assay: Antibacterial activity against Escherichia coli Wi expressing CTX-M9
Klebsiella pneumoniae [27] = assay: Reduction of OmpK35 expression in Klebsiella pneumoniae M expressing CTX-M9 at 4 times MIC concentration by RT-PCR analysis; procedure, shortened: as §2
Klebsiella pneumoniae [28] = assay: Reduction of OmpK36 expression in Klebsiella pneumoniae M expressing CTX-M3 at 4 times MIC concentration by SDS-PAGE analysis
Escherichia coli [29] = assay: Reduction of OmpC expression in Escherichia coli Wi expressing CTX-M3 at 4 times MIC concentration by RT-PCR analysis; procedure, shortened: as §1
Klebsiella pneumoniae [30] = assay: Antibacterial activity against Klebsiella pneumoniae M expressing CTX-M2
Escherichia coli [31] = assay: Antibacterial activity against Escherichia coli Wi expressing CTX-M2
Escherichia coli [32] = assay: Reduction of OmpC expression in Escherichia coli Wi expressing CTX-M9 at 4 times MIC concentration by SDS-PAGE analysis
Escherichia coli [33] = assay: Antibacterial activity against Escherichia coli Wi expressing CTX-M15
Escherichia coli [34] = assay: Reduction of OmpC expression in Escherichia coli Wi expressing CTX-M9 at 4 times MIC concentration by RT-PCR analysis; procedure, shortened: as §1

In the case of `C[C@@H](O)[C@H]1C(=O)N2C(C(=O)O)=C(S[C@@H]3CN[C@H](C(=O)Nc4cccc(C(=O)O)c4)C3)[C@H](C)[C@H]12`, the Activity (Klebsiella pneumoniae [1]) is reported as “inactive”, the Activity (Escherichia coli [2]) is reported as “Active” and the Activity (Klebsiella pneumoniae [3]) is reported as “Active”. For the same compound, the Activity (Klebsiella pneumoniae [4]) was “Active”, the Activity (Klebsiella pneumoniae [5]) was “Active” and the Activity (Escherichia coli [6]) was “Active”. For the same compound, the Activity (Escherichia coli [7]) was “Active”, the Activity (Klebsiella pneumoniae [8]) was “Active” and the Activity (Escherichia coli [9]) was “Active”. The Activity (Klebsiella pneumoniae [10]) was “Active”, the Activity (Escherichia coli [11]) was “Active” and the Activity (Escherichia coli [12]) was “Active”. The Activity (Escherichia coli [13]) was “Active”, the Activity (Escherichia coli [14]) was “inactive” and the Activity (Klebsiella pneumoniae [15]) was “Active”. For the same compound, the Activity (Klebsiella pneumoniae [16]) was “Active”, the Activity (Klebsiella pneumoniae [17]) was “Active” and the Activity (Escherichia coli [18]) was “Active”. The Activity (Klebsiella pneumoniae [19]) was “Active”, the Activity (Klebsiella pneumoniae [20]) was “inactive” and the Activity (Klebsiella pneumoniae [21]) was “Active”. For the same compound, the Activity (Klebsiella pneumoniae [22]) was “inactive”, the Activity (Klebsiella pneumoniae [23]) was “Active” and the Activity (Escherichia coli [24]) was “Active”. For the same compound, the Activity (Klebsiella pneumoniae [25]) was “Active”, the Activity (Escherichia coli [26]) was “inactive” and the Activity (Klebsiella pneumoniae [27]) was “Active”. For the same compound, the Activity (Klebsiella pneumoniae [28]) was “Active”, the Activity (Escherichia coli [29]) was “Active” and the Activity (Klebsiella pneumoniae [30]) was “inactive”. For the same compound, the Activity (Escherichia coli [31]) was “inactive”, the Activity (Escherichia coli [32]) was “Active” and the Activity (Escherichia coli [33]) was “inactive”. For the same compound, the Activity (Escherichia coli [34]) was “Active”.
